The subject of assay [1] is Botryosphaeria berengeriana. The assay can be described thus: Antifungal activity against Botryosphaeria berengeriana at 50 mg/L relative to control. Type of assay: functional.
The nature of assay [2]: Cytotoxicity against multi-drug resistant human KBv200 cells after 72 hrs by MTT assay. The note with it: KBv200, 72 h. Type of assay: functional, cell-based. In a few lines: (§1)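 MTT read-out after 72 h exposure to compound. KB are drug-sensitive human oral carcinoma cells. KBv200 are the vincristine-induced multidrug-resistant derivative overexpressing ABCB1. Values are means of three independent experiments, each run in quadruplicate, with coefficients of variation below 10%.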

The test system of assay [3] is Bipolaris maydis. The assay can be described thus: Antifungal activity against Bipolaris maydis at 50 mg/L relative to control. Type of assay: functional.
Assay [4] relates to Fusarium graminearum. In words: Antifungal activity against Gibberella zeae at 50 mg/L relative to control. Format: functional.
Assay [5] has as its system KB. The assay can be described thus: Cytotoxicity against human KB cells after 72 hrs MTT assay. Format: functional, cell-based. In short, it runs like this:
as §1
A general note: Formazan colour is commonly taken as a measure of viable cells.

The test system of assay [6] is Botrytis cinerea. The assay can be described thus: Antifungal activity against Botrytis cinerea at 50 mg/L relative to control. Type of assay: functional.
The subject of assay [7] is Rhizoctonia solani. The assay can be described thus: Antifungal activity against Rhizoctonia solani at 50 mg/L relative to control. Format: functional.

Broadly, the inhibition is the change of the read-out against control, counted positive when it falls. Low values mean a response near the control, high ones a response far below the control. Broadly, the IC50 is the concentration needed to halve the response being measured. Low readings indicate inhibition by little substance, high ones a need for much substance. Consider `Cc1nc2sc3c(c2c2nc(Oc4ccc(F)cc4F)n(-c4ccccc4)c(=O)c12)CCCC3`, for which the inhibition at 50 µg/mL is 50% in assay [1]; 71% in assay [3]; 38% in assay [4]; 78% in assay [6]; 63% in assay [7]. Also, the IC50 in assay [2] and in assay [5] was more than 100 µM each time.

With `O=c1[nH]cc(F)c(=O)[nH]1` [FLUOROURACIL], in assay [5], it took 12.5 µM to reach half-maximal inhibition (IC50).

As to `CC(C)(C)C(=O)C(Oc1ccc(Cl)cc1)n1cncn1` (configuration not stated) [TRIADIMEFON], the inhibition at 50 µg/mL is 59% in assay [4], 78% in assay [6] and 91% in assay [7].

Consider `Cc1nc2sc3c(c2c2nc(Oc4cc(F)cc(F)c4)n(-c4ccccc4)c(=O)c12)CCCC3`, for which the inhibition at 50 µg/mL in assay [1] worked out at 61%; in assay [3], 48%; in assay [4] it was 31%; in assay [6], 83%; in assay [7], 74%. Further, the half-maximal inhibitory concentration (IC50) in assay [2] came to 39.9 µM; in assay [5], 52.5 µM.

Turning to `Cc1cc(Oc2nc3c(c(C)nc4sc5c(c43)CCCC5)c(=O)n2-c2ccccc2)ccc1Cl`, the inhibition at 50 µg/mL in assay [1] is 39%; in assay [3], 52%; in assay [4], 31%; in assay [6], 73%; in assay [7] it was 22%. The values for the IC50 in assay [2] and in assay [5] were 72.2 µM and 84.3 µM, respectively.

Turning to `Cc1nc2sc3c(c2c2nc(Oc4ccc(Br)cc4)n(-c4ccccc4)c(=O)c12)CCCC3`, the inhibition at 50 µg/mL in assay [1] came to 83%; in assay [3] it was 81%; in assay [4] it was 65%; in assay [6], 83%; in assay [7] it was 68%. In addition, the IC50 in assay [2] was more than 100 µM; in assay [5], 68.9 µM.

Take `Cc1ccc(Cl)c(Oc2nc3c(c(C)nc4sc5c(c43)CCCC5)c(=O)n2-c2ccccc2)c1`: the inhibition at 50 µg/mL is 50% in assay [1]; 48% in assay [3]; 23% in assay [4]; 88% in assay [6]; 63% in assay [7]. In addition, the IC50 in assay [2] and in assay [5] was more than 100 µM each time.

For the compound `CCCNc1nc2c(c(C)nc3sc4c(c32)CCCC4)c(=O)n1-c1ccccc1`, the inhibition at 50 µg/mL was determined as 29% in assay [1]; 47% in assay [3]; 20% in assay [4]; 57% in assay [6]; 24% in assay [7]. For the same compound, the IC50 in assay [2] was 25.4 µM; in assay [5], 17.4 µM.

Regarding `Cc1nc2sc3c(c2c2nc(Oc4cccc(F)c4)n(-c4ccccc4)c(=O)c12)CCCC3`, the inhibition at 50 µg/mL in assay [1] came out at 78%; in assay [3] it was 90%; in assay [4] it was 58%; in assay [6], 98%; in assay [7], 84%. Also, the IC50 in assay [2] and in assay [5] was more than 100 µM throughout.

In the case of `Cc1cccc(Oc2nc3c(c(C)nc4sc5c(c43)CCCC5)c(=O)n2-c2ccccc2)c1`, the inhibition at 50 µg/mL in assay [1] is 78%; in assay [3], 81%; in assay [4], 65%; in assay [6] it was 99%; in assay [7], 91%. Further, the IC50 in assay [2] and in assay [5] was more than 100 µM throughout.

For `CCCCNc1nc2c(c(C)nc3sc4c(c32)CCCC4)c(=O)n1-c1ccccc1`, the inhibition at 50 µg/mL came out at 76% in assay [1]; 79% in assay [3]; 83% in assay [4]; 100% in assay [6]; 89% in assay [7]. Also, the IC50 was found to be 32.8 µM in assay [2] and 32 µM in assay [5].

Regarding `Cc1nc2sc3c(c2c2nc(Oc4ccc([N+](=O)[O-])cc4)n(-c4ccccc4)c(=O)c12)CCCC3`, the inhibition at 50 µg/mL in assay [1] was 61%; in assay [3], 67%; in assay [4], 46%; in assay [6] it was 85%; in assay [7] it was 68%. Also, the IC50 in assay [2] and in assay [5] was more than 100 µM throughout.

On to `Cc1nc2sc3c(c2c2nc(Oc4ccc(F)cc4Cl)n(-c4ccccc4)c(=O)c12)CCCC3`, for which the inhibition at 50 µg/mL in assay [1] is 67%; in assay [3] it was 67%; in assay [4] it was 54%; in assay [6], 88%; in assay [7] it was 79%. In addition, the IC50 in assay [2] and in assay [5] was more than 100 µM throughout.

Regarding `Cc1nc2sc3c(c2c2nc(Oc4ccccc4)n(-c4ccccc4)c(=O)c12)CCCC3`, the inhibition at 50 µg/mL is 56% in assay [1]; 76% in assay [3]; 15% in assay [4]; 85% in assay [6]; 65% in assay [7]. Moreover, the values for the IC50 in assay [2] and in assay [5] were 61.9 µM and 54.2 µM, respectively.

As to `COc1cccc(Oc2nc3c(c(C)nc4sc5c(c43)CCCC5)c(=O)n2-c2ccccc2)c1`, the inhibition at 50 µg/mL in assay [1] worked out at 67%; in assay [3] it was 76%; in assay [4] it was 42%; in assay [6] it was 66%; in assay [7], 76%. The IC50 in assay [2] and in assay [5] was more than 100 µM each time.

As for `Cc1ccc(Oc2nc3c(c(C)nc4sc5c(c43)CCCC5)c(=O)n2-c2ccccc2)cc1`, the inhibition at 50 µg/mL came to 56% in assay [1]; 76% in assay [3]; 31% in assay [4]; 80% in assay [6]; 61% in assay [7]. For the same compound, the figures for the IC50 in assay [2] and in assay [5] were 67.3 µM and 48.3 µM, respectively.

These data come from ChEMBL document CHEMBL1156123, “A facile synthesis and biological activity of novel tetrahydrobenzo[4',5']thieno[3',2':5,6]pyrido[4,3-d]pyrimidin-4(3H)-ones” (Bioorg Med Chem Lett, 2009).
